From PMC3999704 (Current Chemical Genomics and Translational Medicine, 2014)

How the values were obtained:
Type in all cases: cell-based, rat
[1] = test system: GH3.TRE-Luc cells; test: Cell viability assay, intracellular ATP content; details: over the range of concentrations used within the 24 h treatment, presence of 1 nM T3
[2] = test system: thyroid hormone receptor (TR); test: qHTS GH3.TRE-Luc luciferase reporter gene assay, agonist mode; details: LOPAC library screen
In short: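 Cells were held 20 h in serum-free assay medium (DMEM:F12 with insulin, ethanolamine, selenite, apotransferrin and BSA), then detached and dispensed in 5 µl/well. After 4–5 h at 37°C, compound or DMSO was pinned in (final DMSO 0.46 or 0.92%) for 24 h. One-Glo was added, 30 min at room temperature, then luminescence read. Data were normalized to 100 nM T3 (100%) and DMSO (0%).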

[3] = test system: thyroid hormone receptor (TR); details: 24 well format, 24h, normalized to total protein values
In short: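 GH3.TRE-Luc cells were seeded at 150,000/well in DMEM:F12 with 15 mM HEPES, 10% FBS and Pen/Strep. After 24 h the medium was changed to PCM medium for another 24 h. Cells were then exposed 24 h to ligands in 0.2% DMSO. Luciferase was read from lysed cells and cell number estimated by BCA protein assay. Duplicates per dose, ≥3 experiments.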

SMILES | induction of the reporter gene luciferase activity [3] | further results
O=c1[nH]cc(F)c(=O)[nH]1 [5-fluorouracil] | – | cytotoxicity [1]: without apparent cytotoxicity
NCCCC(=O)O [GABA] | – | response in this assay [2]: did not show any response
N[C@@H](Cc1cc(I)c(Oc2ccc(O)c(I)c2)c(I)c1)C(=O)O [T3, triiodothyronine] | showed the expected induction profiles | –
O=S(=O)(c1ccccc1)N(CC(F)(F)F)c1ccc(C(O)(C(F)(F)F)C(F)(F)F)cc1 [T0901317] | neither the RAR-specific ligand TTNPB nor the LXR-specific ligand T0901317 activated the reporter gene | –
C/C(=C\c1ccc(C(=O)O)cc1)c1ccc2c(c1)C(C)(C)CCC2(C)C [TTNPB] | neither the RAR-specific ligand TTNPB nor the LXR-specific ligand T0901317 activated the reporter gene | –
